Measured values: ChEMBL document CHEMBL1156051, “Synthesis and evaluation of lysophosphatidylserine analogues as inducers of mast cell degranulation. Potent activities of lysophosphatidylthreonine and its 2-deoxy derivative” (J Med Chem, 2009)
Each block holds one compound with its values, some of them ahead of it. Active and inactive are the calls of the source. No cut-off for these calls is given here.

Tests used:
Mast cell [1] = experiment: Induction of Wistar rat peritoneal mast cell degradation assessed as concanavalin A-induced histamine release after 15 mins fluorometric assay; assay type: functional, cell-based; conditions: 0.25 h
Method in brief: (§1)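 Peritoneal mast cells at 5 × 10^4/mL in HEPES-buffered Tyrode stimulated with analogue plus 100 μg/mL concanavalin A for 15 min at 37 C. Supernatant histamine measured fluorometrically and expressed as percent of total cell histamine. Means ± SE of three independent experiments.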

Mast cell [2] = experiment: Induction of Wistar rat peritoneal mast cell degradation assessed as concanavalin A-induced histamine release at 0.01 to 10 uM after 15 mins fluorometric assay; assay type: functional, cell-based; method in brief: as §1
Mast cell [3] = experiment: Induction of C57BL/6 mouse peritoneal mast cell degradation assessed as concanavalin A-induced histamine release at 0.01 to 10 uM after 15 mins fluorometric assay; assay type: functional, cell-based
Method in brief: (§2)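 Peritoneal mast cells at 5 × 10^4/mL in HEPES-buffered Tyrode stimulated with analogue plus 10 μg/mL concanavalin A for 15 min at 37 C. Supernatant histamine measured fluorometrically and expressed as percent of total cell histamine. Means ± SE of three independent experiments.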

Mast cell [4] = experiment: Induction of C57BL/6 mouse peritoneal mast cell degradation assessed as concanavalin A-induced histamine release after 15 mins fluorometric assay; assay type: functional, cell-based; conditions: C57BL/6, Mast cell, 0.25 h; method in brief: as §2
Mus musculus [5] = experiment: Increase in plasma histamine level in iv dosed C57BL/6 mouse after 2 mins by EIA; assay type: functional, organism-based
Method in brief: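 Mice injected i.v. with analogue in PBS with 0.1% BSA; blood taken 2 min after injection and plasma histamine measured by enzyme immunoassay. Means ± SE of three independent experiments.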

Rattus norvegicus [6] = experiment: Effect on hypothermic effect in Wistar rat assessed as reduction in rectal temperature at 20 to 100 ug, iv measured every 5 to 10 mins for 60 mins; assay type: functional, organism-based
Method in brief: (§3)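 Analogue suspended in PBS with 0.1% BSA and given intravenously; rectal temperature read with a rectal probe every 5 or 10 min for 60 min. Means ± SE of three independent experiments.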

Mast cell [7] = experiment: Induction of Wistar rat peritoneal mast cell degranulation assessed as concanavalin A-induced histamine release at 0.03 uM pretreated for 15 mins measured after washout with 0.01% fatty acid-free BSA by fluorometric assay; assay type: functional, cell-based
Method in brief: (§4)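 Rat peritoneal mast cells preincubated with analogue, then washed with buffer containing 0.01% or 0.5% fatty-acid-free BSA. Cells then challenged with concanavalin A, and histamine release measured.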

Mast cell [8] = experiment: Ratio of lysophosphatidylserine EC50 to compound EC50 for induction of concanavalin A-stimulated Wistar rat peritoneal mast cell […] associated histamine release; assay type: functional
Mast cell [9] = experiment: Ratio of compound activity over lysophosphatidylserine activity for induction of anti-DNP IgE-stimulated Wistar rat peritoneal mast cell […] associated histamine release; assay type: functional
Mast cell [10] = experiment: Ratio of lysophosphatidylserine EC50 to compound EC50 for induction of concanavalin A-stimulated C57BL/6 mouse peritoneal mast cell […] associated histamine release; assay type: functional
[11] = system: G protein-coupled receptor 34 (Mus musculus); experiment: Activation of mouse GPR34 expressed in CHOK1 cells assessed as increase in intracellular calcium level by spectrofluorimetry; conditions: CHO-K1
[12] = Cytotoxicity against concanavalin A-stimulated Wistar rat peritoneal mast cells assessed as LDH release at 50 uM; assay type: cell-based
Mast cell [13] = experiment: Induction of Wistar rat peritoneal mast cell degranulation assessed as concanavalin A-induced histamine release at 0.03 uM pretreated for 15 mins measured after washout with 0.5% fatty acid-free BSA by fluorometric assay; assay type: functional, cell-based; method in brief: as §4
[14] = target: Probable G-protein coupled receptor 34 (Mus musculus) (UniProt Q9R1K6); experiment: Activation of mouse GPR34 expressed in CHOK1 cells assessed as phosphorylated ERK level at 0.01 to 10 uM by Western blotting; assay type: cell-based; conditions: CHO-K1
Chain of Probable G-protein coupled receptor 34 (Mus musculus) (Q9R1K6 whole entry): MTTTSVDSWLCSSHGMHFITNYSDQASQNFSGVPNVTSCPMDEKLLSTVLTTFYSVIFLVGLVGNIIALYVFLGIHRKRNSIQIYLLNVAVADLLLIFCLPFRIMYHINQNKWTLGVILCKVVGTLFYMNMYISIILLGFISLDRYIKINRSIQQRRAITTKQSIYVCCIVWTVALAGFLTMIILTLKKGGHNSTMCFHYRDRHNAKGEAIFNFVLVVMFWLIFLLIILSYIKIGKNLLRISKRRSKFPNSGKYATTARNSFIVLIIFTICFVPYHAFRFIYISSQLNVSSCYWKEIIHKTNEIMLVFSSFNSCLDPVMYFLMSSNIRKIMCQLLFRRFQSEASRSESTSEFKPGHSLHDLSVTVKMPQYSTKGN
Method in brief: (§5)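 Serum-starved CHO-K1 cells stably expressing flag-tagged GPR34 were stimulated with analogue for 5 min at 37 C and stopped by rapid cooling on ice. Lysates (6 μg protein) were Western blotted with antibodies to phospho-p42/p44 and total p42/p44 MAP kinase. Mock-transfected cells served as control.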

[15] = system: G protein-coupled receptor 34 (Mus musculus); experiment: Activation of mouse GPR34 expressed in CHOK1 cells assessed as total ERK level at 0.01 to 10 uM by Western blotting; conditions: CHO-K1
Mus musculus [16] = species on record: Mus musculus; experiment: Ratio of compound activity over lysophosphatidylserine activity for induction of hypothermic effect in C57BL/6 mouse; assay type: functional
[17] = target: Probable G-protein coupled receptor 34 (Mus musculus) (UniProt Q9R1K6); experiment: Activation of mouse GPR34 expressed in CHOK1 cells assessed as total ERK level at 0.01 to 10 uM by Western blotting; assay type: cell-based; conditions: CHO-K1; method in brief: as §5
CHO-K1 [18] = experiment: Increase in intracellular calcium level in CHOK1 cells by spectrofluorimetry; assay type: functional, cell-based; conditions: Cricetulus griseus
Method in brief: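 Fura-2-loaded mock-transfected CHO-K1 cells were stimulated at 2 μM; [Ca2+]i read as 500 nm emission ratio at 340/380 nm excitation.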

CHO-K1 [19] = experiment: Inhibition of forskolin-induced cAMP production in CHOK1 cells at 0.01 to 10 uM after 30 mins by EIA; assay type: functional, cell-based; conditions: Cricetulus griseus
Method in brief: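 Mock-transfected CHO-K1 cells were cultured overnight and pretreated 20 min with 0.5 mM IBMX, then costimulated with analogue and 25 μM forskolin for 30 min at 37 C; accumulated cAMP was measured by EIA.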

CHO-K1 [20] = experiment: Increase in MAPK level in CHOK1 cells at 0.01 to 10 uM by Western blotting; assay type: functional, cell-based; conditions: Cricetulus griseus
Method in brief: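 Serum-starved mock (empty vector) transfected CHO-K1 cells were stimulated for 5 min at 37 C and cooled on ice to stop. Lysates (6 μg protein) were Western blotted for phospho- and total p42/p44 MAP kinase.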

[21] = target: Probable G-protein coupled receptor 34 (Mus musculus) (UniProt Q9R1K6); experiment: Activation of mouse GPR34 expressed in CHOK1 cells assessed as increase in intracellular calcium level by spectrofluorimetry; assay type: functional, cell-based; conditions: CHO-K1
Method in brief: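 Fura-2-loaded CHO-K1 cells stably expressing flag-tagged GPR34 (G418 selection, then anti-flag immunomagnetic positive selection), stimulated with analogue at 2 μM; [Ca2+]i read fluorometrically as ratio of 500 nm emission at 340/380 nm excitation.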

Mus musculus [22] = experiment: Effect on hypothermic effect in C57BL/6 mouse assessed as reduction in rectal temperature at 1 to 5 ug, iv measured every 5 to 10 mins for 60 mins; assay type: functional, organism-based; method in brief: as §3
[23] = target: Probable G-protein coupled receptor 34 (Mus musculus) (UniProt Q9R1K6); experiment: Activation of mouse GPR34 expressed in CHOK1 cells assessed as inhibition of forskolin-induced cAMP production at 0.01 to 10 uM after 30 mins by EIA; assay type: functional, cell-based; conditions: CHO-K1
Method in brief: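 CHO-K1 stably expressing flag-tagged mouse GPR34, cultured overnight, pretreated 20 min with 0.5 mM IBMX, then costimulated with analogue plus 25 μM forskolin for 30 min at 37 C; cAMP measured by EIA, level without ligand set as 100%.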

Mast cell [24] = experiment: Induction of Wistar rat peritoneal mast cell degradation assessed as anti-DNP IgE-induced histamine release at 0.01 to 10 uM after 15 mins fluorometric assay; assay type: functional, cell-based
[25] = system: G protein-coupled receptor 34 (Mus musculus); experiment: Activation of mouse GPR34 expressed in CHOK1 cells assessed as phosphorylated ERK level at 0.01 to 10 uM by Western blotting; conditions: CHO-K1
Rattus norvegicus [26] = species on record: Rattus norvegicus; experiment: Ratio of compound activity over lysophosphatidylserine activity for induction of hypothermic effect in Wistar rat; assay type: functional
Mus musculus [27] = experiment: Effect on hypothermic effect in iv dosed C57BL/6 mouse assessed as reduction in rectal temperature measured every 5 to 10 mins for 60 mins; assay type: functional, organism-based; method in brief: as §3
Rattus norvegicus [28] = experiment: Effect on hypothermic effect in iv dosed Wistar rat assessed as reduction in rectal temperature measured every 5 to 10 mins for 60 mins; assay type: functional, organism-based; method in brief: as §3
Mus musculus [29] = experiment: Effect on hypothermic effect in mast cell-deficient WBB6F1 mouse assessed as reduction in rectal temperature at 10 ug, iv measured every 5 to 10 mins for 60 mins; assay type: functional, organism-based
Method in brief: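 W/Wv mast cell-deficient mice, with C57BL/6 as comparison, were given 10 μg iv in PBS containing 0.1% BSA. Rectal temperature was monitored every 5 or 10 min for 60 min. Three independent experiments.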

Mast cell [30] = experiment: Stimulation of mouse bone marrow-derived mast cell degranulation; assay type: functional, cell-based
Rattus norvegicus [31] = experiment: Effect on hypothermic effect in Wistar rat assessed as reduction in rectal temperature at 20 to 200 ug, iv measured every 5 to 10 mins for 60 mins; assay type: functional, organism-based
Method in brief: (§6)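 Analogue suspended in PBS with 0.1% BSA and injected iv into C57BL/6 mice or Wistar rats; rectal temperature recorded by probe every 5 or 10 min for 60 min. Means of three independent experiments.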

Mus musculus [32] = experiment: Effect on hypothermic effect in C57BL/6 mouse assessed as reduction in rectal temperature at 25 to 100 ug, iv measured every 5 to 10 mins for 60 mins; assay type: functional, organism-based; method in brief: as §6

EC50 (Mast cell [1]): 150 nM
EC50 (Mast cell [4]): 50 nM
Compound: CCCCCCCCCCCC(=O)OC[C@@H](O)COP(=O)(O)O[C@H](C)[C@H](N)C(=O)O

EC50 (Mast cell [1]): 40 nM
EC50 (Mast cell [4]): 20 nM
Compound: CCCCCCCCCCCCCCCC(=O)OC[C@@H](O)COP(=O)(O)O[C@H](C)[C@H](N)C(=O)O
Activity (Mus musculus [5]): Active

Activity [11]: inactive
Activity [14]: inactive
EC50 (Mast cell [1]): 40 nM
Activity [15]: inactive
Activity [17]: inactive
Activity [21]: inactive
EC50 (Mast cell [4]): 10 nM
Activity [23]: inactive
Activity [25]: inactive
Compound: CCCCCCCCCCCCCCCCCC(=O)OC[C@@H](O)COP(=O)(O)O[C@H](C)[C@H](N)C(=O)O
Activity (Rattus norvegicus [6]): Active
Activity (Mast cell [7]): Active
Activity (Mast cell [2]): Active
Ratio EC50 (Mast cell [8]): 10
Ratio (Mast cell [9]): 10
Ratio EC50 (Mast cell [10]): 10
Activity [12]: Non-toxic
Activity (Mast cell [13]): inactive
Activity (Mast cell [3]): Active
Ratio (Mus musculus [16]): 20
Activity (CHO-K1 [18]): inactive
Activity (CHO-K1 [19]): inactive
Activity (CHO-K1 [20]): inactive
Activity (Mus musculus [22]): Active
Activity (Mast cell [24]): Active
Activity (Mus musculus [5]): Active
Ratio (Rattus norvegicus [26]): 50

EC50 (Mast cell [1]): > 10000 nM
Compound: CCCCCCCCCCCCCCCC(=O)OCCCOP(=O)(O)O[C@H](C)[C@@H](N)C(=O)O
Activity (Mus musculus [27]): inactive
Activity (Rattus norvegicus [28]): inactive

Continued, compound first:

Compound: CCCCCCCCCCCCCCCCCC(=O)O[C@H](C)COP(=O)(O)OC[C@H](N)C(=O)O
EC50 (Mast cell [1]): > 10000 nM

Compound: CCCCCCCCCCCCCCCCCC(=O)OCCCCCOP(=O)(O)OC[C@H](N)C(=O)O
Activity (Mast cell [2]): inactive
EC50 (Mast cell [1]): > 10000 nM
Activity (Mast cell [3]): inactive

Compound: CCCCCCCCCCCCCCCCCC(=O)OC[C@@H](O)COP(=O)(O)OC[C@H](NC)C(=O)O
Activity (Mast cell [2]): inactive
EC50 (Mast cell [1]): > 10000 nM
Activity (Mast cell [3]): inactive

Compound: CCCCCCCCCCCCCCCCCC(=O)OCCOP(=O)(O)OC[C@H](N)C(=O)O
Activity (Mast cell [2]): inactive
EC50 (Mast cell [1]): > 10000 nM
Activity (Mast cell [3]): inactive

Compound: CCCCCCCCCCCCCCCCCC(=O)OCCCCOP(=O)(O)OC[C@H](N)C(=O)O
Activity (Mast cell [2]): inactive
EC50 (Mast cell [1]): 5000 nM
Activity (Mast cell [3]): inactive

Compound: CCCCCCCCCCCCCCCCCC(=O)OC[C@@H](O)COP(=O)(O)O[C@H]1CN[C@@H](C(=O)O)C1
Activity (Mast cell [2]): inactive
EC50 (Mast cell [1]): > 10000 nM
Activity (Mast cell [3]): inactive

Compound: CCCCCCCCCCCCCCCCCC(=O)OC[C@@H](O)COP(=O)(O)OC[C@H](N)C(=O)O
Activity (Mus musculus [29]): inactive
Activity (Mast cell [30]): inactive
Activity [12]: Non-toxic
Activity [14]: Active
EC50 (Mast cell [1]): 400 nM
Activity [17]: Active
Activity (CHO-K1 [18]): inactive
Activity (CHO-K1 [19]): inactive
Activity (Rattus norvegicus [31]): Active
Activity (CHO-K1 [20]): inactive
Activity [21]: Active
EC50 (Mast cell [4]): 100 nM
Activity [23]: Active
Activity (Mus musculus [32]): Active
Activity (Mast cell [24]): Active

Compound: CCCCCCCCCCCCCCCCCC(=O)OC[C@@H](O)COP(=O)(O)O[C@@H]1CN[C@@H](C(=O)O)C1
Activity (Mast cell [2]): inactive
EC50 (Mast cell [1]): > 10000 nM
Activity (Mast cell [3]): inactive
